Measurements: ChEMBL document CHEMBL4823242, “Cytotoxic Naphthoquinone Analogues, Including Heterodimers, and Their Structure Elucidation Using LR-HSQMBC NMR Experiments” (J Nat Prod, 2021)

Key:
Assay type in all cases: functional, cell-based
MDA-MB-435 = test: Cytotoxicity against human MDA-MB-435 cells after 72 hrs by Cell Titer-Blue cell viability assay; conditions: MDA-MB-435, 72 h
Procedure, shortened: (§1)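 Cells kept at 37 °C, 5% CO2 in RPMI 1640 with 10% FBS, penicillin 100 units/mL and streptomycin 100 μg/mL. Log-phase cells harvested by trypsin, washed twice, seeded at 5,000 per well and left overnight. DMSO-dissolved samples diluted and added, then 72 h at 37 °C. Viability read by CellTiter-Blue absorbance. IC50 is the concentration giving 50% growth relative to DMSO control.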

MDA-MB-231 = test: Cytotoxicity against human MDA-MB-231 cells after 72 hrs by Cell Titer-Blue cell viability assay; conditions: MDA-MB-231, 72 h; procedure, shortened: as §1
OVCAR-3 = test: Cytotoxicity against human OVCAR-3 cells after 72 hrs by Cell Titer-Blue cell viability assay; conditions: OVCAR-3, 72 h; procedure, shortened: as §1

Structure (SMILES) | IC50 (MDA-MB-435) [µM] | IC50 (MDA-MB-231) [µM] | IC50 (OVCAR-3) [µM]
CCc1c(OC)cc2c(c1O)C(=O)C=C(OC)C2=O | 2.1 | 7.8 | 7.3
CCc1c(OC)cc2c(c1O)C(=O)C[C@@H](OC)[C@H]2O | > 25 | > 25 | > 25
COC1=CC(=O)c2c(cc(OC)c(C)c2O)C1=O | 3.2 | 15 | 9.6
COC1=CC(=O)c2c(cc(OC)c(C(C)OC(C)=O)c2O)C1=O (racemic) | 0.7 | 6.2 | 0.9
COC1=CC(=O)c2c(cc(OC)c(C(C)C3=C(O)C(=O)c4cc(OC)cc(O)c4C3=O)c2O)C1=O (racemic) | 3.6 | 20 | 17
CCc1c(OC)cc2c(c1O)C(=O)C(C(C)c1c(OC)cc3c(c1O)C(=O)C=C(OC)C3=O)=C(O)C2=O (racemic) | 15 | 17 | 18
COC1=CC(=O)c2c(cc(OC)c(C(C)OC)c2O)C1=O (racemic) | 3.4 | 12 | 13
COC1=CC(=O)c2c(cc(OC)c(C(C)O)c2O)C1=O (racemic) | 3 | 12 | 7.9
COC1=CC(=O)c2c(cc(OC)c(C(C)C3=C(O)C(=O)c4cc(O)c(C(C)=O)c(O)c4C3=O)c2O)C1=O (racemic) [KIRSCHSTEININ] | 2.2 | 4.4 | 6.6
CC(=O)O[C@H]1C(=O)[C@@]2(C)[C@H]([C@H](OC(=O)c3ccccc3)[C@]3(O)C[C@H](OC(=O)[C@H](O)[C@@H](NC(=O)c4ccccc4)c4ccccc4)C(C)=C1C3(C)C)[C@]1(OC(C)=O)CO[C@@H]1C[C@@H]2O [PACLITAXEL] |  | 0.0002 | 0.0051
